Source: ChEMBL document CHEMBL4002546, “Evaluation of 7-arylaminopyrazolo[1,5-a]pyrimidines as anti-Plasmodium falciparum, antimalarial, and Pf-dihydroorotate dehydrogenase inhibitors” (Eur J Med Chem, 2017)

Key:
Plasmodium falciparum [1] = assay: Antiplasmodial activity against chloroquine-resistant Plasmodium falciparum W2 infected in human A+ erythrocytes assessed as inhibition of [3H]-hypoxanthine incorporation after 42 hrs by beta counting method; type: functional, cell-based
Procedure, shortened: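 W2 parasites cultured at 37 °C in A+ human erythrocytes in RPMI 1640 with 10% A+ human serum, under low O2 (3% O2, 5% CO2). Compound dilutions were tested at 1% parasitemia and 1% haematocrit. [3H]-hypoxanthine uptake was read by beta counting after 42 h. IC50 was derived by curve fitting relative to drug-free controls.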

Plasmodium falciparum [2] = assay: Antiplasmodial activity against chloroquine-resistant Plasmodium falciparum W2 infected in human A+ erythrocytes by HRP2 detection based ELISA; type: functional, cell-based
Procedure, shortened: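 W2 blood-stage culture in A+ human erythrocytes in RPMI 1640 with 10% A+ human serum at 37 °C, under 3% O2/5% CO2. Growth was read with monoclonal antibodies against histidine- and alanine-rich protein II (HRPII). IC50 was estimated by curve fitting against drug-free controls.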

[3] = Cytotoxicity against African green monkey BGM cells assessed as lethality after 24 hrs by neutral red dye based assay; type: cell-based; details: chlorocebus aethiops, read-out: MLD50
Procedure, shortened: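 BGM monkey kidney cells grown in RPMI 1640 with 10% heat-inactivated foetal serum and gentamicin. Cells were seeded at 1 × 10⁵ cells/mL and left 18 h to adhere. Compounds were added across a 1000–1 dilution range for 24 h at 37 °C in 5% CO2. Cells took up neutral red for 2 h, were fixed with formaldehyde/CaCl2 and extracted with alcohol-acetic acid, then read at A540. Viability is % of untreated cells; MLD50 was calculated from this.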

[4] = Selectivity index, ratio of MLD50 for african green monkey BGM cells to IC50 for chloroquine-resistant Plasmodium falciparum W2 infected in human A+ erythrocytes by [3H]-hypoxanthine incorporation assay; type: toxicity, cell-based; details: read-out: Selectivity Index
[5] = Selectivity index, ratio of MLD50 for african green monkey BGM cells to IC50 for chloroquine-resistant Plasmodium falciparum W2 infected in human A+ erythrocytes by HRP2 ELISA assay; type: toxicity, cell-based; details: read-out: Selectivity Index
[6] = target: Dihydroorotate dehydrogenase (quinone), mitochondrial (Homo sapiens) (UniProt Q02127); assay: Inhibition of recombinant human DHODH assessed as residual activity at 50 uM using L-dihydroorotate as substrate by DCIP-based colorimetric assay relative to control
Procedure, shortened: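 Recombinant human DHODH at 20 nM final, in 50 mM Tris pH 8.15 with 150 mM KCl and 0.1% Triton X-100. Substrate was 1 mM L-dihydroorotate, with CoQ0 as acceptor and DCIP as dye. DCIP reduction was followed at 610 nm for 60 s at 25 °C, against a no-enzyme reference. Four replicates per concentration; activity is % of the uninhibited control.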

Plasmodium falciparum [7] = assay: Inhibition of N-terminally truncated Plasmodium falciparum SUMO-tagged DHODH (159 to 569 residues) expressed in Escherichia coli BL21(DE3) assessed as residual activity at 50 uM using L-dihydroorotate as substrate by DCIP-based colorimetric assay relative to control
Procedure, shortened: (§1)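 Recombinant PfDHODH expressed in E. coli BL21(DE3) from a SUMO-His construct, IPTG-induced. Purified by Ni-NTA, then ULP1 tag cleavage, then size exclusion. Activity measured as continuous DCIP reduction at 600 nm over 60 s at 25 °C. Reaction: 50 mM Tris pH 8.15, 150 mM KCl, 0.1% Triton X-100, 1 mM L-dihydroorotate, 100 µM CoQ₀, 60 µM DCIP, 50 nM enzyme. Four replicates per concentration; activity relative to no-inhibitor control. IC50 from nonlinear fit.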

[8] = Inhibition of N-terminally truncated Plasmodium falciparum SUMO-tagged DHODH (159 to 569 residues) expressed in Escherichia coli BL21(DE3) using L-dihydroorotate as substrate by DCIP-based colorimetric assay; procedure, shortened: as §1
Plasmodium falciparum [9] = assay: Antiplasmodial activity against chloroquine-resistant Plasmodium falciparum W2 infected in human A+ erythrocytes after 48 hrs by SYBR Green based fluorescence assay; type: functional, cell-based; details: W2, 48 h
Procedure, shortened: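 W2 parasites kept at 37 °C in A+ human red cells in RPMI 1640 with 10% A+ human serum, under 3% O2/5% CO2/91% N2. Serial dilutions were run at 0.5% parasitemia and 2% haematocrit for 48 h at 37 °C. Cells were lysed in Tris/EDTA/saponin/Triton buffer with SYBR Safe for 30 min in the dark, then read at ex 485/em 535 nm. IC50 was curve-fitted against drug-free controls.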

[10] = Solubility of the compound at >100 uM; type: physicochemical
[11] = Selectivity index, ratio of MLD50 for african green monkey BGM cells to IC50 for chloroquine-resistant Plasmodium falciparum W2 infected in human A+ erythrocytes by SYBR Green based fluorescence assay; type: toxicity, cell-based
Plasmodium berghei [12] = assay: Antimalarial activity against Plasmodium berghei NK65 infected in mouse assessed as reduction in parasitemia at 5 mg/kg, po administered daily for 3 consecutive days starting 24 hrs post inoculum challenge containing parasitized red blood cells measured on day 5 by giemsa staining based microscopic method; type: functional
Procedure, shortened: (§2)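 P. berghei NK65 maintained by weekly blood passage. Mice inoculated i.p. with 1 × 10⁶ infected erythrocytes, randomized after ~24 h into groups of five. Oral dosing at 5 mg/kg once daily for 3 days, freshly diluted in 3% DMSO in RPMI; vehicle and amodiaquine controls. Parasitemia read on Giemsa-stained, methanol-fixed tail-blood thin smears. Inhibition is relative to untreated mice, taken as 100% growth.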

Plasmodium berghei [13] = assay: Antimalarial activity against Plasmodium berghei NK65 infected in mouse assessed as reduction in parasitemia at 5 mg/kg, po administered daily for 3 consecutive days starting 24 hrs post inoculum challenge containing parasitized red blood cells measured on day 7 by giemsa staining based microscopic method; type: functional; procedure, shortened: as §2
Plasmodium berghei [14] = assay: Antimalarial activity against Plasmodium berghei NK65 infected in mouse assessed as reduction in parasitemia at 5 mg/kg, po administered daily for 3 consecutive days starting 24 hrs post inoculum challenge containing parasitized red blood cells measured on day 9 by giemsa staining based microscopic method; type: functional; procedure, shortened: as §2
Plasmodium berghei [15] = assay: Antimalarial activity against Plasmodium berghei NK65 infected in mouse assessed as reduction in parasitemia at 5 mg/kg, po administered daily for 3 consecutive days starting 24 hrs post inoculum challenge containing parasitized red blood cells measured on day 11 by giemsa staining based microscopic method; type: functional; procedure, shortened: as §2

Chain of Dihydroorotate dehydrogenase (quinone), mitochondrial (Homo sapiens) (Q02127 whole entry): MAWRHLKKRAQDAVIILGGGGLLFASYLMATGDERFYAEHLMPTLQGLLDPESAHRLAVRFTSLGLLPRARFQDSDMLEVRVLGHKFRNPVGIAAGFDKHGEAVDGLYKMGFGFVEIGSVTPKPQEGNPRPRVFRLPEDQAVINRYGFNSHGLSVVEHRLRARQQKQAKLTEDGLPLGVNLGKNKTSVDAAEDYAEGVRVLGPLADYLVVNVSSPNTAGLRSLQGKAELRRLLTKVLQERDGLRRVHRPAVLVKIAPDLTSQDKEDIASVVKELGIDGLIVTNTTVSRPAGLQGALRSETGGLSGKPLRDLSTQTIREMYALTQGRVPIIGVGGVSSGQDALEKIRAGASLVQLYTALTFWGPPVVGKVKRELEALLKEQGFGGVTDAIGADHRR

Row | SMILES | IC50 (Plasmodium falciparum [1]) [µM] | IC50 (Plasmodium falciparum [2]) [µM] | CC50 at 24 h [3] [µM] | selectivity ratio [4] | selectivity ratio [5] | Activity [6] [%] | Activity (Plasmodium falciparum [7]) [%] | IC50 [8] [µM] | IC50 (Plasmodium falciparum [9]) [µM] | solubility [10] | selectivity ratio [11] | inhibition in vivo at 5 mg/kg (Plasmodium berghei [12]) [%] | inhibition in vivo at 5 mg/kg (Plasmodium berghei [13]) [%] | inhibition in vivo at 5 mg/kg (Plasmodium berghei [14]) [%] | inhibition in vivo at 5 mg/kg (Plasmodium berghei [15]) [%]
1 | Cc1cc(Nc2ccccc2C(F)(F)F)n2nc(C(F)(F)F)cc2n1 | 50 | 44.4 | 228 | 4.6 | 5.1 | 93 | 48 | – | – | – | – | – | – | – | –
2 | Cc1cc(Nc2ccc(Cl)cc2)n2nc(C(F)(F)F)cc2n1 | 50.3 | 67.5 | 67.5 | 1.3 | 1 | 121 | 52 | 23 | – | – | – | – | – | – | –
3 | Cc1cc(Nc2ccc3ccccc3c2)n2nc(C(F)(F)F)nc2n1 | – | – | 425 | 18.5 | 18.5 | – | 37 | 0.7 | – | – | – | – | – | – | –
4 | Cc1cc(Nc2ccc(Cl)cc2)n2nc(C)cc2n1 | 25.7 | 23.5 | 566 | 22 | 24.1 | 95 | 74 | – | – | – | – | – | – | – | –
5 | COc1cc(Nc2cc(C)nc3cc(C)nn23)cc(OC)c1 | 26.8 | 21.5 | 188 | 7 | 8.7 | 80 | 42 | > 400 | – | – | – | – | – | – | –
6 | COc1cc(Nc2cc(C(F)(F)F)nc3cc(C)nn23)cc(OC)c1 | 8.6 | – | > 2840 | > 330 | – | 104 | 77 | – | 8.6 | Insoluble | > 330 | – | – | – | –
7 | Cc1cc2nc(C(F)(F)F)cc(Nc3ccccc3)n2n1 | 17.1 | – | 261 | 15.2 | – | 122 | 77 | – | 17.1 | Insoluble | 15.2 | – | – | – | –
8 | Cc1cc(Nc2ccccc2)n2nc(C)cc2n1 | 67.2 | 92.4 | 315 | 4.7 | 3.4 | 104 | 66 | – | – | – | – | – | – | – | –
9 | CCN(CC)Cc1cc(Nc2ccnc3cc(Cl)ccc23)ccc1O [AMODIAQUINE] | 0.006 | – | – | – | – | – | 79 | > 400 | 0.006 | – | – | 100 | 100 | 100 | 100
10 | Cc1cc2nc(C(F)(F)F)cc(Nc3ccc4ccccc4c3)n2n1 | 10 | – | 2340 | 234 | – | 101 | 60 | 0.16 | 10 | Insoluble | 234 | 25 | 1 | 4 | 29
11 | Cc1cc(Nc2ccc3ccccc3c2)n2nc(C(F)(F)F)cc2n1 | 1.2 | – | 561 | 468 | – | 56.8 | 67.5 | 6 | 1.2 | Insoluble | 468 | 50 | 61 | 47 | 59
12 | Cc1cc(Nc2ccc(C(F)(F)F)cc2)n2nc(C(F)(F)F)cc2n1 | 47.2 | 30.6 | 108 | 2.3 | 3.5 | 95 | 33 | > 100 | – | – | – | – | – | – | –
13 | Cc1cc(Nc2ccccc2C(F)(F)F)n2nc(C)cc2n1 | 42.5 | 49 | 105 | 2.5 | 2.1 | 96 | 94 | – | – | – | – | – | – | – | –
14 | COc1cc(Nc2cc(C)nc3cc(C(F)(F)F)nn23)cc(OC)c1 | > 142 | > 142 | 256 | – | – | 95 | 57 | > 400 | – | – | – | – | – | – | –
15 | Cc1cc(Nc2ccc(C(F)(F)F)cc2)n2nc(C)cc2n1 | 15.7 | 8.5 | 85 | 5.4 | 10 | 88 | 34.3 | 24 | – | – | – | – | – | – | –
16 | Cc1cc(Nc2ccccc2)n2nc(C(F)(F)F)cc2n1 | > 171 | > 171 | 856 | – | – | 113 | 88 | – | – | – | – | – | – | – | –
